Assay results collected from several papers.
Lines come from different studies, so protocols differ.
Target: Dual specificity mitogen-activated protein kinase kinase 1 (MAP2K1, Homo sapiens, UniProt Q02750)

SMILES	test	setting	remaining binding [%]
CN1CC[C@H](c2c(O)cc(O)c3c(=O)cc(-c4ccccc4Cl)oc23)[C@H](O)C1	cell-free assay, competition with immobilised ligand	0.1 µM	92
COc1cnc(Nc2cccc(S(N)(=O)=O)c2)nc1N1CCN(c2ccccc2)CC1	binding, competition with immobilised ligand	1 µM	90
F[C@@H]1CCN(c2nccc(-c3cnn4ncccc34)n2)C1	binding	1 µM	89
CS(=O)(=O)CCNCc1ccc(-c2ccc3ncnc(Nc4ccc(OCc5cccc(F)c5)c(Cl)c4)c3c2)o1	cell-free assay, competition with immobilised ligand	0.1 µM	95
COc1ccc2c(c1)O[C@@H](c1ccc(OC)c(OC)c1)C[C@H]2NC(=O)C1(c2ccc3c(c2)OC(F)(F)O3)CC1	cell-free assay, competition with immobilised ligand	1 µM	86
CN(C)c1nccc(-c2cnc3ncccn23)n1	binding, competition with immobilised ligand	1 µM	81
Nc1ncc2c(n1)-c1c([nH]c3ccc(C#CC4CC4)cc13)CCCC2	binding, competition with immobilised ligand	1 µM	100
O=C(NCCCN1CCOCC1)c1ccc(Nc2nccc(-c3cc4ccccc4s3)n2)cc1	binding, competition with immobilised ligand	1 µM	75
c1cncc(-c2cccc(Nc3nccc(NC4CCCCC4)n3)c2)c1	binding, competition with immobilised ligand	10 µM	79
CCN1CCN(Cc2ccc(C(=O)Nc3ccc(C)c(Oc4ccc5c(c4)CC(=O)N5)c3)cc2C(F)(F)F)CC1	binding, competition with immobilised ligand	1 µM	100
CC(=O)N1CCC(c2ccc(C(=O)NC(=N)N)cc2C(F)(F)F)CC1	cell-free assay, competition with immobilised ligand	1 µM	97
CNC(=O)[C@@H]1CC[C@@H](n2c(-c3ccc4cnccc4c3)nc3ccc(C(=O)NCc4cccc(C(N)=O)c4)cc32)C1	binding, competition with immobilised ligand	1 µM	100
COc1cc2ncnc(Nc3ccc(F)c(Cl)c3)c2cc1OCCCN1CCOCC1	cell-free assay, competition with immobilised ligand	10 µM	83
O=C(c1ccc(Nc2ncc(Cl)c(-c3ccc(Cl)s3)n2)cc1)N1CCC(N2CCCC2)CC1	binding, competition with immobilised ligand	1 µM	18
C[C@H](c1ccc(F)cc1)N(Cc1cccc(C(=O)O)c1)C(=O)c1cnc2ccccc2c1	cell-free assay, competition with immobilised ligand	1 µM	100
C[C@@H]1CCN(c2nccc(-c3cnn4ncccc34)n2)C1	binding, competition with immobilised ligand	1 µM	75

SMILES	test	setting	remaining binding [%]
O=C(Nc1c[nH]nc1C(=O)NC1CCNCC1)c1cc(F)cc(F)c1	binding, competition with immobilised ligand	1 µM	80
Cc1ccc(NC(=O)c2ccc(CN3CCN(C)CC3)cc2)cc1Nc1nccc(-c2cccnc2)n1	cell-free assay, competition with immobilised ligand	0.1 µM	95
N[C@@H]1CCN(c2nccc(-c3cnn4ncccc34)n2)C1	binding	1 µM	100
Cc1c(-c2ccccc2)oc2c(C(=O)OCCN3CCCCC3)cccc2c1=O	cell-free assay, competition with immobilised ligand	0.1 µM	94
N#CC1(c2ccccn2)CCN(Cc2cc(C(=O)N3CCCC3)c(=O)n3ccccc23)CC1	cell-free assay, competition with immobilised ligand	1 µM	100
O=C(c1ccc(Nc2nccc(-c3cc4ccccc4s3)n2)cc1)N1CCC(N2CCCC2)CC1	binding, competition with immobilised ligand	1 µM	54
Cc1noc([C@H]2C[C@@H](c3ccc(C(F)(F)F)cc3)CN(C(=O)N3CCS(=O)(=O)C3)C2)n1	cell-free assay, competition with immobilised ligand	1 µM	100
CN(C)c1ncc(F)c(-c2cnn3ncccc23)n1	binding, competition with immobilised ligand	1 µM	78
O=C(N1CCS(=O)(=O)CC1)N1C[C@H](c2ccc(OC(F)(F)F)cc2)C[C@H](c2nc(C3CC3)no2)C1	cell-free assay, competition with immobilised ligand	1 µM	91
CCN(CC)Cc1cc(Nc2ccnc3cc(Cl)ccc23)ccc1O	cell-free assay, competition with immobilised ligand	0.1 µM	95
C[C@@H]1CN(c2ccc3ncc(-c4ccc5[nH]nc(C6CC6)c5c4)n3n2)C[C@H](C)O1	binding, competition with immobilised ligand	50 nM	80
CNC(=O)c1cc(Oc2ccc(NC(=O)Nc3ccc(Cl)c(C(F)(F)F)c3)cc2)ccn1	cell-free assay, competition with immobilised ligand	0.1 µM	100
CC(=O)Nc1c(C(C)=O)c(=O)n(C)c2nc(-c3ccc(Cl)cc3Cl)c(-c3ccc(Cl)cc3)cc12	cell-free assay, competition with immobilised ligand	1 µM	100
FC(F)(F)Oc1cccc(-c2cnc3ccc(-c4ccncc4)nn23)c1	cell-free assay, competition with immobilised ligand	5 µM	70
C[C@H](c1cccc(C#N)c1)n1cc(Cl)cc(C(N)=O)c1=N	cell-free assay, competition with immobilised ligand	1 µM	75
CCN(CC)CCNC(=O)c1c(C)[nH]c(/C=C2\C(=O)Nc3ccc(F)cc32)c1C	cell-free assay, competition with immobilised ligand	0.1 µM	51
